These results are taken from ChEMBL document CHEMBL2417550, “Inhibition of the Escherichia coli 6-oxopurine phosphoribosyltransferases by nucleoside phosphonates: potential for new antibacterial agents” (J Med Chem, 2013).

One may read the IC50 as the concentration that inhibits the measured activity by half. As a reminder, the MIC99 is the lowest concentration that inhibits either 99% of growth or 99% of the strains tested, depending on the study. The term EC50 denotes the concentration giving half of the maximal effect. Low readings indicate a more potent agent, high ones a less potent agent. What is called Ki is the dissociation constant of the complex between target and ligand, obtained from inhibition or displacement.

Assay [1] deals with Mycobacterium tuberculosis. The assay can be described thus: Antimycobacterial activity against Mycobacterium tuberculosis H37Ra ATCC 25177 after 5 days by resazurin reduction assay. Format: functional, organism-based. Particulars: H37Ra ATCC 25177, 120 h. The method in brief: (§1)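 M. tuberculosis H37Ra grown at 37 °C in 7H9 with OADC, 0.5% glycerol, 0.05% Tween-80 for about 14 days to mid-exponential phase (OD600 0.4−0.8). Diluted to OD600 0.001 (about 2 × 10^4 CFU/ml) in 7H9S with 0.5% DMSO and exposed to serially diluted compounds. Incubated 5 days at 37 °C, then resazurin added. Fluorescence (ex 530/em 580 nm) read 30 h later. Signal normalised to no-inhibitor and no-bacteria controls to give IC50.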

In the next assay the test system is A549. Briefly: Cytotoxicity against human A549 cells after 4 days by coulter counter analysis. The class given is cell-based. Particulars: A549, 96 h.
A short description of assay [2]: Inhibition of Escherichia coli recombinant XGPRT mutant expressed in Escherichia coli SPhi606 using guanine as substrate by spectrophotometric analysis. The method in brief: (§2)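 Enzymes (wild-type XGPRT, HPRT, and the XGPRT mutant lacking six flexible-loop residues) were expressed in E. coli SΦ606, purified to homogeneity and stored at −70 °C in 0.1 M Tris-HCl, 10 mM MgCl2, 1 mM DTT, pH 7.4. Ki was determined spectrophotometrically. Fixed base was 60 μM: guanine for XGPRT, hypoxanthine for HPRT. PRib-PP was varied from 14 to 1000 μM, and inhibitor from 0.1 to 140 μM.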

Assay [3] can be described thus: Inhibition of Escherichia coli XGPRT expressed in Escherichia coli SPhi606 using guanine as substrate by spectrophotometric analysis. The method in brief:
as §2

Assay [4] in a line: Inhibition of Escherichia coli HPRT expressed in Escherichia coli SPhi606 using hypoxanthine as substrate by spectrophotometric analysis. The method in brief: as §2
Assay [5] can be described thus: Binding affinity to Escherichia coli XGPRT.
The nature of assay [6]: Selectivity index, ratio of EC50 for human A549 cells to MIC50 for Mycobacterium tuberculosis H37Ra ATCC 25177. Format: functional.
Assay [7] relates to Mycobacterium tuberculosis. Briefly: Antimycobacterial activity against Mycobacterium tuberculosis H37Ra ATCC 25177 at >= 250 uM after 5 days by resazurin reduction assay. The class given is functional, organism-based. The method in brief:
as §1
On the technique in general: Alamar Blue is a resazurin reagent that responds to reducing activity.

Assay [8] has as its system Escherichia coli. Briefly: Competitive inhibition of Escherichia coli XGPRT expressed in Escherichia coli SPhi606 using guanine as substrate by spectrophotometric analysis in presence of PRib-PP. The method in brief: as §2
Assay [9] is described as follows: (§3) Non-competitive inhibition of Escherichia coli HPRT expressed in Escherichia coli SPhi606 using hypoxanthine as substrate by spectrophotometric analysis in presence of PRib-PP. The method in brief:
as §2

Assay [10] can be described thus: Competitive inhibition of Escherichia coli XGPRT expressed in Escherichia coli SPhi606 using guanine as substrate by spectrophotometric analysis in presence of pyrophosphate. The method in brief:
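Ki was determined spectrophotometrically on purified XGPRT expressed in E. coli SΦ606, with guanine fixed at 60 μM. PRib-PP was varied from 14 to 1000 μM, and inhibitor from 0.1 to 140 μM. Pyrophosphate (33 μM) was added to the assay mixture along with the inhibitor.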

In assay [11] the test system is Escherichia coli. The assay is described as §3. The method in brief:
as §2

Converted amounts (≈) assume the structure as drawn. The source made the active and inactive calls. No cut-off for these calls is given here.

As for `CCOC(=O)[C@H](Cc1ccccc1)NP(=O)(COCC(COCP(=O)(N[C@@H](Cc1ccccc1)C(=O)OCC)N[C@@H](Cc1ccccc1)C(=O)OCC)Cn1cnc2c(=O)[nH]cnc21)N[C@@H](Cc1ccccc1)C(=O)OCC`, in assay [1], half-maximal inhibition (IC50) was put at 5 µM and the MIC99 amounted to 20 µM (≈ 22.3 µg/mL). Also, the concentration giving a half-maximal response (EC50) with A549 stood at 100 µM.
Consider `O=c1[nH]cnc2c1ncn2CCOCCP(=O)(O)O`, for which the inhibitory constant (Ki) was found to be 46 µM in assay [2], 1.5 µM in assay [3] and 17 µM in [4].
In the case of `CC(C)(C)C(=O)SCCOP(=O)(CC(=O)N1CC[C@H](n2cnc3c(=O)[nH]c(N)nc32)C1)OCCSC(=O)C(C)(C)C`, in assay [1], it took 5 µM to reach half-maximal inhibition (IC50) and the MIC99 came to 20 µM (≈ 12.6 µg/mL). Also, in the assay with A549, the half-maximal effective concentration (EC50) was more than 300 µM.
In the case of `Nc1nc2c(ncn2[C@@H]2O[C@H](COP(=O)(O)O)[C@@H](O)[C@H]2O)c(=O)[nH]1`, the results for the Ki in [2], in assay [5] and in assay [4] were 120 µM, 4.5 µM and 526 µM, respectively.
Regarding `Nc1nc2c(ncn2C(COCP(=O)(O)O)C(O)COCP(=O)(O)O)c(=O)[nH]1` (centres undefined), the Ki was 14 µM in assay [2] and 21 µM in assay [3].
In the case of `Nc1nc2c(ncn2[C@H]2CCN(C(=O)CP(=O)(O)O)C2)c(=O)[nH]1`, the “Selectivity Index” value in assay [6] was “>=17”. The figures for the Ki in assay [2] and in assay [3] were 3 µM and 0.23 µM, respectively. For the same compound, in assay [7], the result was inactive. Besides, the inhibition entry in the assay on Escherichia coli [8] was “Active”.
On to `O=c1[nH]cnc2c1ncn2CC(COCP(=O)(O)O)COCP(=O)(O)O`, for which the “Selectivity Index” value in [6] is 4. For the same compound, in assay [7], the outcome was inactive. For the same compound, in [4], affinity was put at a Ki of 0.8 µM.
As for `Nc1nc2c(ncn2[C@@H]2CN(C(=O)CP(=O)(O)O)C[C@@H]2O)c(=O)[nH]1`, the Ki in [2] and in [3] was more than 250 µM in each case.
Turning to `O=c1[nH]cnc2c1ncn2C(COCP(=O)(O)O)COCP(=O)(O)O`, the affinity in assay [3], expressed as Ki, was 73 µM.
In assay [1], `CCOC(=O)[C@H](Cc1ccccc1)NP(=O)(CCOCC(Cn1cnc2c(=O)[nH]c(N)nc21)OCCP(=O)(N[C@@H](Cc1ccccc1)C(=O)OCC)N[C@@H](Cc1ccccc1)C(=O)OCC)N[C@@H](Cc1ccccc1)C(=O)OCC` (some centres undefined) came in with an IC50 of 5 µM and an MIC99 of 20 µM (≈ 22.8 µg/mL). Moreover, the EC50 in the assay with A549 came out at 100 µM.
As for `Nc1nc2c(ncn2[C@@H]2CN(C(=O)CP(=O)(O)O)C[C@H]2OC(=O)CP(=O)(O)O)c(=O)[nH]1`, the Ki amounted to 2.6 µM in assay [2] and 0.4 µM in [3]. The inhibition result with Escherichia coli [8] is “Active”.
`Nc1nc2c(ncn2CC(COCP(=O)(O)O)COCP(=O)(O)O)c(=O)[nH]1`: the “Selectivity Index” value in assay [6] is on record as “>=17”. In addition, the Ki was 0.24 µM in assay [2] and 0.01 µM in assay [3]. In assay [7], the result was inactive.
Consider `Nc1nc2c(ncn2[C@H]2CN(C(=O)CP(=O)(O)O)C[C@H]2O)c(=O)[nH]1`, for which the Ki in assay [2] came to 3 µM; in [3], 2.2 µM. In addition, the inhibition entry in the assay with Escherichia coli [8] is “Active”.
For `CCOC(=O)[C@H](Cc1ccccc1)NP(=O)(COCC(COCP(=O)(N[C@@H](Cc1ccccc1)C(=O)OCC)N[C@@H](Cc1ccccc1)C(=O)OCC)Cn1cnc2c(=O)[nH]c(N)nc21)N[C@@H](Cc1ccccc1)C(=O)OCC`, in assay [1], the 50% inhibitory concentration (IC50) was found to be 5 µM and the MIC99 worked out at 20 µM (≈ 22.6 µg/mL). The compound further yielded an EC50 with A549 of more than 300 µM.
Take `Nc1nc2c(ncn2CCOCCP(=O)(O)O)c(=O)[nH]1`: the Ki in assay [2] stood at 11 µM; in assay [3] it was 0.7 µM.
The like results for `Nc1nc2c(ncn2C(COCP(=O)(O)O)COCP(=O)(O)O)c(=O)[nH]1` were, in that order, 16 µM and 3 µM.
With `Nc1nc2c(ncn2CC(O)COCP(=O)(O)O)c(=O)[nH]1` (centres undefined), the Ki in assay [2] is not below 3 µM; in assay [9], 35 µM; in [4] it was more than 700 µM; in [10], 0.32 µM.
For `O=c1[nH]cnc2c1ncn2CC(O)COCP(=O)(O)O` (centres undefined), the inhibitory constant (Ki) in assay [2] was more than 200 µM; in [3], 16 µM; in assay [4], 73 µM. The inhibition entry in the assay on Escherichia coli [11] is “Active”.
As for `Nc1nc2c(ncn2CC(COCCP(=O)(O)O)OCCP(=O)(O)O)c(=O)[nH]1` (centres undefined), the “Selectivity Index” value in [6] is “>=17”. Besides, in assay [7], the result was inactive. This compound displayed a Ki in assay [3] of 0.11 µM.
For the compound `O=C(CP(=O)(O)O)N1CC[C@@H](n2cnc3c(=O)[nH]cnc32)C1`, the inhibition constant Ki is more than 200 µM in assay [2], more than 200 µM in [3] and 35 µM in [4].
